In one test the target is Coagulation factor X (Homo sapiens, UniProt P00742). Description: Inhibition of human factor 10a using chromogenic spectrozyme F10a as substrate after 10 mins by spectrophotometry. The method, boiled down: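 Human plasma FXa pre-incubated 10 min at 37 °C with inhibitor (twelve concentrations, 0.015–500 μM in well) in pH 7.4 buffer, then Spectrozyme FXa added. Initial rate of A405 rise gives residual activity relative to no-inhibitor control. Duplicate or triplicate; logistic fit gives IC50, efficacy and Hill slope. Organic solvent held constant, <2.5% v/v.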
Coagulation factor X, sequence (P00742 41-179 limits assumed): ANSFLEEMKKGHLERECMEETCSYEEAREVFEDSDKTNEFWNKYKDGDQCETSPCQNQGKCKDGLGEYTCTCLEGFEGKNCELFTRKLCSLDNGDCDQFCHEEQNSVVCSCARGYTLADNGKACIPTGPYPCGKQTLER
Coagulation factor X, sequence (P00742 235-488 limits assumed): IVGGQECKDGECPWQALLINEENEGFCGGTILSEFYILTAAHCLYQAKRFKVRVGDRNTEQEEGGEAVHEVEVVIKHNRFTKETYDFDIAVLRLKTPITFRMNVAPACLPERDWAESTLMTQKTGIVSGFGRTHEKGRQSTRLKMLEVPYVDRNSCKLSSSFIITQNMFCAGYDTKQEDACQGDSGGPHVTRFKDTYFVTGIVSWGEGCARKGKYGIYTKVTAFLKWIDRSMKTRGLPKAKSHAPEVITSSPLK

The test system of test [1] is Plasma. The test can be described thus: Anticoagulant activity in human plasma assessed as concentration required to double the prothrombin time incubated for 30 s prior to thromboplastin addition by fibrometry.
The subject of test [2] is Plasma. The test can be described thus: Anticoagulant activity in human plasma assessed as concentration required to double the activated […] time incubated for 4 mins prior to CaCl2-challenge by fibrometry. The test is classed as functional.

A word on the pIC50: it is the negative decadic logarithm of the IC50, by convention in mol/L.

pIC50: −log10 of the molar value. A value given as a limit tells only on which side of the number the result lay.

The compound `CN(C(=O)[C@@H]1CCCN(C(=O)c2ccc(Cl)s2)C1)c1ccc(N2CCCCC2=O)cc1` showed a pIC50 against Coagulation factor X of 4.16.
`CN(C(=O)[C@H]1Cc2ccccc2CN1C(=O)Cc1ccc(C(F)(F)F)cc1)c1ccc(N2CCCCC2=O)cc1` had a negative-log IC50 (pIC50) against Coagulation factor X of 3.51.
Still for that read-out and setting: the same measure for `Cc1ccc(CC(=O)N2Cc3ccccc3C[C@H]2C(=O)N(C)c2ccc(N3CCCCC3=O)cc2)cc1`: 4.85; for `COc1ccc(CC(=O)N2Cc3ccccc3C[C@H]2C(=O)N(C)c2ccc(N3CCCCC3=O)cc2)cc1`: 4.47.
Same read-out and setting: the result for `CN(C(=O)[C@@H]1Cc2ccccc2CN1C(=O)OC(C)(C)C)c1ccc(N2CCCCC2=O)cc1` reads 3.66; that for `CN(C(=O)[C@@H]1Cc2ccccc2CN1C(=O)Cc1ccc(Cl)cc1)c1ccc(N2CCOCC2=O)cc1`, 5.96.
Take `COc1ccc(C(=O)N2Cc3ccccc3C[C@H]2C(=O)N(C)c2ccc(N3CCCCC3=O)cc2)cc1`: the negative logarithm of the IC50 (pIC50) against Coagulation factor X was 4.72.
Take `CN(C(=O)[C@@H]1Cc2ccccc2CN1C(=O)c1ccc(Cl)cc1)c1ccc(N2CCCCC2=O)cc1`: the pIC50 against Coagulation factor X is 3.71.
Still for that read-out and setting: the same measure for `CN(C(=O)[C@@H]1Cc2ccccc2CN1C(=O)Cc1ccc([N+](=O)[O-])cc1)c1ccc(N2CCCCC2=O)cc1`: 4.07.
The same measure, in the same setting: the result for `CC(C)N(C(=O)[C@@H]1Cc2ccccc2CN1C(=O)OCc1ccccc1)c1ccc(N2CCCCC2=O)cc1` reads 4.72.
With `O=C(Nc1ccc(N2CCOCC2=O)cc1)[C@@H]1CC=CCN1C(=O)Cc1ccc(Cl)cc1`, the 2PT in the test with Plasma [1] came out at 952 µM. The 2aPTT in the test with Plasma [2] turned out to be 810 µM. Also, on Coagulation factor X, the pIC50 was 5.05.
As to `CN(C(=O)[C@H]1Cc2ccccc2CN1C(=O)Cc1ccc(Cl)cc1)c1ccc(N2CCCCC2=O)cc1`, the negative logarithm of the IC50 (pIC50) against Coagulation factor X is 6.05.
Still for that read-out and setting: the result for `O=C(Nc1ccc(N2CCOCC2=O)cc1)[C@H]1CCCCN1C(=O)Cc1ccc(Cl)cc1` reads 4.64.
For `Cc1c(C(=O)N2Cc3ccccc3C[C@H]2C(=O)Nc2ccc(N3CCOCC3=O)cc2)sc2ccc(Cl)cc12`, in the test with Plasma [1], the 2PT was 2160 µM. On Coagulation factor X, this compound had a pIC50 of 5.27.
For `O=C(Nc1ccc(Cl)cc1)[C@@H]1Cc2ccccc2CN1C(=O)OCc1ccccc1`, at Coagulation factor X, the negative logarithm of the IC50 (pIC50) is under 3.30.
Same read-out and setting: the result for `CN(C(=O)[C@@H]1Cc2ccccc2CN1C(=O)OCc1ccccc1)c1ccc(N2CCOCC2=O)cc1` reads 4.89; that for `CN(C(=O)[C@@H]1Cc2ccccc2CN1S(=O)(=O)Cc1ccc(Cl)cc1)c1ccc(N2CCCCC2=O)cc1`, 3.82.
Regarding `CN(C(=O)[C@@H]1Cc2ccccc2CN1C(=O)Cc1ccc(Cl)cc1)c1ccc(N2CCCCC2=O)cc1`, the 2PT with Plasma [1] stood at 71 µM. Moreover, in the test on Plasma [2], the 2aPTT is 80 µM. At Coagulation factor X, this compound showed a negative logarithm of the IC50 (pIC50) of 5.89.
Regarding `O=C(Nc1ccc(N2CCN(C(=O)c3cccs3)CC2)cc1)[C@@H]1Cc2ccccc2CN1C(=O)OCc1ccccc1`, the pIC50 against Coagulation factor X was under 3.30.
For `CN(C(=O)[C@@H]1Cc2ccccc2CN1C(=O)c1cc(-c2ccc(Br)cc2)cs1)c1ccc(N2CCOCC2=O)cc1`, the pIC50 against Coagulation factor X was under 3.30.
`CN(C(=O)[C@@H]1Cc2ccccc2CN1C(=O)c1cccs1)c1ccc(N2CCCCC2=O)cc1` gave a negative logarithm of the IC50 (pIC50) at Coagulation factor X of 4.38.
`CN(C(=O)[C@@H]1CCCCN1C(=O)c1ccc(Cl)s1)c1ccc(N2CCCCC2=O)cc1` showed a pIC50 against Coagulation factor X of 3.45.
`COc1cc2c(cc1OC)CN(C(=O)Cc1ccc(Cl)cc1)[C@H](C(=O)N(C)c1ccc(N3CCCCC3=O)cc1)C2` had a pIC50 against Coagulation factor X of 5.11.
In turn, `CN(C(=O)[C@@H]1Cc2ccccc2CN1C(=O)Cc1ccc(Cl)c(Cl)c1)c1ccc(N2CCCCC2=O)cc1` had a negative-log IC50 (pIC50) against Coagulation factor X of 4.74. This pIC50 lies 0.37 log units lower than the previous one.
The compound `CN(C(=O)[C@H]1CCCN(C(=O)Cc2ccc(Cl)cc2)C1)c1ccc(N2CCCCC2=O)cc1` gave a pIC50 against Coagulation factor X of 3.43.
As to `COc1ccc(CC(=O)N2Cc3ccccc3C[C@H]2C(=O)N(C)c2ccc(N3CCCCC3=O)cc2)cc1OC`, at Coagulation factor X, the negative-log IC50 (pIC50) is 3.61.
The same measure, in the same setting: the result for `O=C(Nc1ccc(N2CCCCC2)cc1)[C@@H]1Cc2ccccc2CN1C(=O)OCc1ccccc1` reads under 3.30; that for `CN(C(=O)[C@@H]1Cc2ccccc2CN1C(=O)CCc1ncc(-c2ccc(Cl)cc2)o1)c1ccc(N2CCCCC2=O)cc1`, 3.99.
On to `Cc1ccc(C(=O)N2Cc3ccccc3C[C@H]2C(=O)N(C)c2ccc(N3CCCCC3=O)cc2)cc1`, for which the pIC50 against Coagulation factor X is 3.68.
Still for that read-out and setting: the same measure for `CCN(C(=O)[C@@H]1Cc2ccccc2CN1C(=O)OCc1ccccc1)c1ccc(N2CCCCC2=O)cc1`: 4.70.
Regarding `CN(C(=O)[C@@H]1Cc2ccccc2CN1C(=O)Cc1ccc(Cl)cc1Cl)c1ccc(N2CCCCC2=O)cc1`, the 2PT with Plasma [1] stood at 219 µM. Moreover, the 2aPTT in the test with Plasma [2] came out at 260 µM. This compound had a pIC50 on Coagulation factor X of 5.89.
Taken in the same sequence, the figures for `O=C(Nc1ccc(N2CCOCC2=O)cc1)[C@@H]1Cc2ccccc2CN1C(=O)c1ccc(CCl)cc1` were 645 µM, 614 µM and 5.54.
`O=C(Nc1ccc(N2CCCCC2=O)cc1)[C@@H]1Cc2ccccc2CN1C(=O)c1ccc(C(F)(F)F)cc1`: the negative logarithm of the IC50 (pIC50) on Coagulation factor X is 4.88.
In the case of `CN(C(=O)[C@H](Cc1ccccc1)NC(=O)Cc1ccc(Cl)cc1)c1ccc(N2CCCCC2=O)cc1`, the negative-log IC50 (pIC50) against Coagulation factor X is 4.27.
On Coagulation factor X, `CC(=O)N1CCN(c2ccc(NC(=O)[C@@H]3Cc4ccccc4CN3C(=O)OCc3ccccc3)cc2)CC1` showed a negative logarithm of the IC50 (pIC50) of under 3.30.
Same read-out and setting: the same measure for `CN(C(=O)[C@H]1CCCCN1C(=O)c1ccc(Cl)s1)c1ccc(N2CCCCC2=O)cc1`: 4.00.
As to `CN(C(=O)[C@@H]1Cc2ccccc2CN1C(=O)Cc1ccc(C(F)(F)F)cc1)c1ccc(N2CCCCC2=O)cc1`, the pIC50 at Coagulation factor X was 3.47.
With `O=C(Nc1ccc(N2CCOCC2=O)cc1)[C@@H]1[C@@H]2CC[C@H](C2)N1C(=O)Cc1ccc(Cl)cc1`, the 2PT in the test on Plasma [1] is 2347 µM. Moreover, at Coagulation factor X, the pIC50 was 5.00.
At Coagulation factor X, `CCN(C(=O)[C@@H]1Cc2ccccc2CN1C(=O)Cc1ccc(Cl)cc1)c1ccc(N2CCOCC2=O)cc1` gave a pIC50 of 5.80.
On to `O=C(Nc1ccc(N2CCOCC2=O)cc1)[C@@H]1Cc2ccccc2CN1C(=O)OCc1ccccc1`, for which the 2PT with Plasma [1] worked out at 1387 µM. Further, the negative-log IC50 (pIC50) against Coagulation factor X was 5.22.
As to `COc1ccc(CCC(=O)N2Cc3ccccc3C[C@H]2C(=O)N(C)c2ccc(N3CCOCC3=O)cc2)cc1`, the pIC50 against Coagulation factor X was 3.72.
`CN(C(=O)[C@@H]1Cc2ccccc2CN1C(=O)c1ccc(Cl)s1)c1ccc(N2CCOCC2=O)cc1` had a negative logarithm of the IC50 (pIC50) at Coagulation factor X of 4.44.
Same read-out and setting: the result for `CN(C(=O)[C@@H]1Cc2ccccc2CN1C(=O)c1ccc(Cl)s1)c1ccc(N2CCCCC2=O)cc1` reads 4.25; that for `CN(C(=O)[C@@H]1Cc2ccccc2CN1C(=O)OCc1ccccc1)c1ccc(N2CCCCC2=O)cc1`, 4.79; that for `O=C(Nc1ccc(N2CCCCC2=O)cc1)[C@@H]1Cc2ccccc2CN1C(=O)OCc1ccccc1`, 5.00.
The same measure, in the same setting: the result for `CCN(C(=O)[C@@H]1Cc2ccccc2CN1C(=O)OCc1ccccc1)c1ccc(N2CCOCC2=O)cc1` reads 4.72; that for `COc1ccc(CCC(=O)N2Cc3ccccc3C[C@H]2C(=O)N(C)c2ccc(N3CCOCC3=O)cc2)c(OC)c1`, under 3.30.

Source of the values: ChEMBL document CHEMBL2040721, “Potent direct inhibitors of factor Xa based on the tetrahydroisoquinoline scaffold” (Eur J Med Chem, 2012).
